Assay results from ChEMBL document CHEMBL1157743, “Mitotic arrest induced by a novel family of DNA topoisomerase II inhibitors” (J Med Chem, 2010).
Each block holds one compound with its values, some of them ahead of it. Activity calls are given as the source filed them. The calls are words filed in the database; no cut-off is given here.

Experiments:
SW1573 [1] = assay: Antiproliferative activity against human SW1573 cells after 48 hrs by SRB assay; format: functional; details: SW1573, 48 h
Outline: (§1)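 Human solid tumor lines and three immortalized nontumor lines in culture, exposed to the test agent. Read-out is growth inhibition, reported as GI50 (μM).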

HBL-100 [2] = assay: Antiproliferative activity against human HBL100 cells after 48 hrs by SRB assay; format: functional; details: HBL-100, 48 h; outline: as §1
HBL-100 [3] = assay: Induction of apoptosis in human HBL100 cells assessed as late apoptotic cells at 4 uM after 24 hrs by annexin V/Pi staining technique; format: functional
T47D [4] = assay: Induction of apoptosis in human T47D cells assessed as early apoptotic cells at 8 uM after 24 hrs by annexin V/Pi staining technique; format: functional
HBL-100 [5] = assay: Induction of apoptosis in human HBL100 cells assessed as early apoptotic cells at 2 uM after 24 hrs by annexin V/Pi staining technique; format: functional
HeLa [6] = assay: Induction of apoptosis in human HeLa cells assessed as late apoptotic cells at 8 uM after 24 hrs by annexin V/Pi staining technique; format: functional
WiDr [7] = assay: Induction of apoptosis in human WiDr cells assessed as early apoptotic cells at 8 uM after 24 hrs by annexin V/Pi staining technique; format: functional
HeLa [8] = assay: Induction of DNA damage in human HeLa cells assessed as phosphorylation of H2AX at 7.5 uM after 24 hrs by immunoblotting; format: functional, cell-based
Outline: (§2)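 HeLa cells exposed at 7.5 μM, sampled at 3, 6, 12 and 24 h. Protein extracts probed by Western blot for phospho-Chk2, phospho-H2AX and cyclin B1. Phospho-histone H3 Ser10 detected with a phospho-specific antibody. Includes a positive-control lane.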

HeLa [9] = assay: Induction of DNA damage in human HeLa cells assessed as phosphorylation of ChK2 at 7.5 uM after 24 hrs by immunoblotting; format: functional, cell-based; outline: as §2
T47D [10] = assay: Induction of apoptosis in human T47D cells assessed as late apoptotic cells at 8 uM after 24 hrs by annexin V/Pi staining technique; format: functional
HBL-100 [11] = assay: Induction of apoptosis in human HBL100 cells assessed as early apoptotic cells at 4 uM after 24 hrs by annexin V/Pi staining technique; format: functional
HBL-100 [12] = assay: Cell cycle arrest in human HBL100 cells assessed as accumulation of cells in G2/M phase after 24 hrs by flow cytometry; format: functional, cell-based
Outline: (§3)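 Flow cytometry of DNA content, giving the G0/G1, S, G2/M and sub-G1 fractions. Cells treated for 24 h at three doses alongside untreated controls. Values are means of at least two experiments.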

WiDr [13] = assay: Induction of apoptosis in human WiDr cells assessed as late apoptotic cells at 8 uM after 24 hrs by annexin V/Pi staining technique; format: functional
T47D [14] = assay: Induction of apoptosis in human T47D cells assessed as early apoptotic cells at 6 uM after 24 hrs by annexin V/Pi staining technique; format: functional
HeLa [15] = assay: Induction of apoptosis in human HeLa cells assessed as early apoptotic cells at 8 uM after 24 hrs by annexin V/Pi staining technique; format: functional
T47D [16] = assay: Antiproliferative activity against human T47D cells after 48 hrs by SRB assay; format: functional; outline: as §1
WiDr [17] = assay: Induction of apoptosis in human WiDr cells assessed as late apoptotic cells at 6 uM after 24 hrs by annexin V/Pi staining technique; format: functional
T47D [18] = assay: Induction of apoptosis in human T47D cells assessed as late apoptotic cells at 6 uM after 24 hrs by annexin V/Pi staining technique; format: functional
[19] = target: DNA topoisomerase 2-alpha (Homo sapiens) (UniProt P11388); assay: Inhibition of human topoisomerase 2 alpha assessed as inhibition of relaxation of Rel plasmid pHOT1 at 100 uM after 30 to 60 mins by gel electrophoresis relative to control
Outline: (§4)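 Purified TOP2 incubated with negatively supercoiled plasmid pHOT1. Supercoiled, nicked and relaxed topoisomers separated by agarose gel electrophoresis. Compared with lanes without enzyme and with enzyme alone.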

HeLa [20] = assay: Induction of DNA damage in human HeLa cells assessed as expression of cyclin B1 uM after 24 hrs by immunoblotting; format: functional, cell-based; outline: as §2
WiDr [21] = assay: Antiproliferative activity against human WiDr cells after 48 hrs by SRB assay; format: functional; outline: as §1
HeLa [22] = assay: Induction of apoptosis in human HeLa cells assessed as early apoptotic cells at 6 uM after 24 hrs by annexin V/Pi staining technique; format: functional
[23] = Antiproliferative activity against human HS27 cells after 48 hrs by SRB assay; format: cell-based; outline: as §1
[24] = target: DNA topoisomerase 2-alpha (Homo sapiens) (UniProt P11388); assay: Inhibition of human topoisomerase 2 alpha assessed as inhibition of formation of Lin form of plasmid pHOT1 at 100 uM after 30 to 60 mins by gel electrophoresis inthe presence of exsess of ethidium bromide relative to control
Outline: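 Cleavage-complex assay: purified TOP2 incubated with plasmid pHOT1. Agarose gel electrophoresis detects the linear (Lin) DNA form produced by trapped enzyme-cut intermediates.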

[25] = target: DNA topoisomerase 2-alpha (Homo sapiens) (UniProt P11388); assay: Inhibition of human topoisomerase 2 alpha assessed as inhibition of relaxation of NcK plasmid pHOT1 at 100 uM after 30 to 60 mins by gel electrophoresis relative to control; outline: as §4
HeLa [26] = assay: Induction of apoptosis in human HeLa cells assessed as late apoptotic cells at 6 uM after 24 hrs by annexin V/Pi staining technique; format: functional
[27] = target: DNA topoisomerase 2-alpha (Homo sapiens) (UniProt P11388); assay: Inhibition of human topoisomerase 2 alpha assessed as inhibition of relaxation of SC plasmid pHOT1 at 100 uM after 30 to 60 mins by gel electrophoresis relative to control; outline: as §4
HBL-100 [28] = assay: Induction of apoptosis in human HBL100 cells assessed as late apoptotic cells at 2 uM after 24 hrs by annexin V/Pi staining technique; format: functional
T47D [29] = assay: Cell cycle arrest in human T47D cells assessed as accumulation of cells in G2/M phase after 24 hrs by flow cytometry; format: functional, cell-based; outline: as §3
HeLa [30] = assay: Antiproliferative activity against human HeLa cells after 48 hrs by SRB assay; format: functional; outline: as §1
SW1573 [31] = assay: Cell cycle arrest in human SW1573 cells assessed as accumulation of cells in G2/M phase after 24 hrs by flow cytometry; format: functional, cell-based; outline: as §3
[32] = system: hTERT-HPNE (Homo sapiens); assay: Antiproliferative activity against hTERT-HPNE cells after 48 hrs by SRB assay
HeLa [33] = assay: Cell cycle arrest in human HeLa cells assessed as accumulation of cells in G2/M phase after 24 hrs by flow cytometry; format: functional, cell-based; outline: as §3
[34] = Antiproliferative activity against human MCF10A cells after 48 hrs by SRB assay; format: cell-based, MCF-10A; outline: as §1
WiDr [35] = assay: Cell cycle arrest in human WiDr cells assessed as accumulation of cells in G2/M phase after 24 hrs by flow cytometry; format: functional, cell-based; outline: as §3
WiDr [36] = assay: Induction of apoptosis in human WiDr cells assessed as early apoptotic cells at 6 uM after 24 hrs by annexin V/Pi staining technique; format: functional
[37] = target: DNA topoisomerase 2-alpha (Homo sapiens) (UniProt P11388); assay: Inhibition of human topoisomerase 2 alpha assessed as inhibition of decatenation of KDNA at 100 uM after 30 to 60 mins by gel electrophoresis with ethidium bromide relative to control
Outline: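 Decatenation assay: purified TOP2 incubated with kinetoplast DNA. Released minicircles (nicked, supercoiled and relaxed forms) resolved by agarose gel electrophoresis. Compared with lanes without enzyme and with enzyme alone, plus reference TOP2 inhibitors.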

Chain of DNA topoisomerase 2-alpha (Homo sapiens) (P11388 whole entry): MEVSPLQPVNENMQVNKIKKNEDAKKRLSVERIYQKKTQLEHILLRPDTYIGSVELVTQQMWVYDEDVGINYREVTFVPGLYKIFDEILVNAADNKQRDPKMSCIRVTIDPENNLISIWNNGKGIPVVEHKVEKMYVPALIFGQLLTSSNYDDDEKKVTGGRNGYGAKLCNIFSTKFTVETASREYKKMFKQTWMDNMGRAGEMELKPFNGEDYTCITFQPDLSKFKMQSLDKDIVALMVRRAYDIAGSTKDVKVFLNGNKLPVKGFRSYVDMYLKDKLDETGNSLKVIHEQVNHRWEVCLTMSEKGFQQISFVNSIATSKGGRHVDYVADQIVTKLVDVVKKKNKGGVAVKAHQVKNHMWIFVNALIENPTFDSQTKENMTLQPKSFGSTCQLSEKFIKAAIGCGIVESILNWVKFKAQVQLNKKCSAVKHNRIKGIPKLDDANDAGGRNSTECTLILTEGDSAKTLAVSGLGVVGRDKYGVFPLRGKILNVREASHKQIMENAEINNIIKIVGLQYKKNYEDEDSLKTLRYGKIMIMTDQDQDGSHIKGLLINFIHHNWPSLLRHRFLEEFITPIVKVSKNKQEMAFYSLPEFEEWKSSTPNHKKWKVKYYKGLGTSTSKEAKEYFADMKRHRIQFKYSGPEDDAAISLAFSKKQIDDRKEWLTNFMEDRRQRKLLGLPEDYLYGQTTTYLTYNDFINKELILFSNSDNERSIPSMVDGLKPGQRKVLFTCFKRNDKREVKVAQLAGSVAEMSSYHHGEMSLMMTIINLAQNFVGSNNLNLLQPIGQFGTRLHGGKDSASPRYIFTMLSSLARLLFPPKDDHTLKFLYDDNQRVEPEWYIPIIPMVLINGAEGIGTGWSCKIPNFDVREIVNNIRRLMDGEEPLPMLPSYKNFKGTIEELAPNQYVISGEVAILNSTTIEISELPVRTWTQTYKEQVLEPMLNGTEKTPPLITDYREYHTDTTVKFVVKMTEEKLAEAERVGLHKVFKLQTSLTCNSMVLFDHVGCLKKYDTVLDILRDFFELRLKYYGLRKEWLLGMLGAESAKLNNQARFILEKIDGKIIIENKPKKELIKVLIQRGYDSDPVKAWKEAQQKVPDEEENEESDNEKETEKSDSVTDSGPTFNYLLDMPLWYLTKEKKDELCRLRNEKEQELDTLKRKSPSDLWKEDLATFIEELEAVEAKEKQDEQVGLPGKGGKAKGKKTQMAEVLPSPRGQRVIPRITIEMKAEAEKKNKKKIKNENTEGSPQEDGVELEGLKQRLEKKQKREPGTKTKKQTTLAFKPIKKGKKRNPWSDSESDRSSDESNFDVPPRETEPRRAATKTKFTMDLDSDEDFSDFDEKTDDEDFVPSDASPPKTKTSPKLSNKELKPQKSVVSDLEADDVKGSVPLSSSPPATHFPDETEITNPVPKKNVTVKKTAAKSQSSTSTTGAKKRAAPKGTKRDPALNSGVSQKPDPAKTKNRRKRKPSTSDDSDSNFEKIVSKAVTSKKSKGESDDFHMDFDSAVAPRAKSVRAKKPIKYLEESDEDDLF

SMILES: CCOC(=O)C#CC(O/C=C/C(=O)OC)C(C)C (stereo unspecified)
- GI50 (SW1573 [1]): 960 nM
- GI50 (HBL-100 [2]): 880 nM

SMILES: Cc1ccc(S(=O)(=O)C#CC(O/C=C/S(=O)(=O)c2ccc(C)cc2)C(C)C)cc1 (stereo unspecified)
- GI50 (SW1573 [1]): 3200 nM
- GI50 (HBL-100 [2]): 3800 nM

SMILES: C#CC(O/C=C/C(=O)OC)c1ccccc1 (stereo unspecified)
- GI50 (SW1573 [1]): 31000 nM
- GI50 (HBL-100 [2]): 26000 nM

SMILES: COC(=O)C#CC(O/C=C/C(=O)OC)C(C)(C)C (stereo unspecified)
- GI50 (SW1573 [1]): 3000 nM
- GI50 (HBL-100 [2]): 1800 nM

SMILES: CCOC(=O)C#CCO/C=C/C(=O)OC
- GI50 (SW1573 [1]): 1800 nM
- GI50 (HBL-100 [2]): 2400 nM

SMILES: COC(=O)C#CC(O/C=C/C(=O)OC)C1CC1 (stereo unspecified)
- GI50 (SW1573 [1]): 1800 nM
- GI50 (HBL-100 [2]): 250 nM

SMILES: COC(=O)C#CC(O/C=C/C(=O)OC)C(C)C (stereo unspecified)
- GI50 (SW1573 [1]): 750 nM
- GI50 (HBL-100 [2]): 450 nM

SMILES: CCOC(=O)C#CC(C[C@@H](C)CCC=C(C)C)O/C=C/C(=O)OCC (stereo partly specified)
- GI50 (SW1573 [1]): 2600 nM
- GI50 (HBL-100 [2]): 2600 nM

More lines, main results first:

- GI50 (SW1573 [1]): 540 nM
SMILES: CCC(C#CC(=O)OC)O/C=C/C(=O)OC (stereo unspecified)
- GI50 (HBL-100 [2]): 320 nM

- GI50 (SW1573 [1]): 320 nM
SMILES: CCCC(C#CC(=O)OC)O/C=C/C(=O)OC (stereo unspecified)
- GI50 (HBL-100 [2]): 270 nM

- GI50 (SW1573 [1]): > 100000 nM
SMILES: CCCCCCC(C#CC(=O)O)O/C=C/C(=O)OC (stereo unspecified)
- GI50 (HBL-100 [2]): > 100000 nM

- GI50 (T47D [16]): 3800 nM
- Activity [19]: Active
- GI50 (SW1573 [1]): 240 nM
- Activity [24]: inactive
- Activity [25]: Active
- Activity [27]: Active
- GI50 (HeLa [30]): 2800 nM
- Activity [37]: Active
SMILES: CCCCC(C#CC(=O)OC)O/C=C/C(=O)OC (stereo unspecified)
- Activity (HBL-100 [3]): 12%
- Activity (T47D [4]): 11%
- Activity (HBL-100 [5]): 6.7%
- Activity (HeLa [6]): 11%
- Activity (WiDr [7]): 11%
- Activity (HeLa [8]): inactive
- Activity (HeLa [9]): inactive
- Activity (T47D [10]): 19%
- Activity (HBL-100 [11]): 5.3%
- Activity (HBL-100 [12]): Dose-dependent effect
- Activity (WiDr [13]): 28%
- Activity (T47D [14]): 12%
- Activity (HeLa [15]): 10%
- Activity (WiDr [17]): 21%
- Activity (T47D [18]): 24%
- Activity (HeLa [20]): inactive
- GI50 (WiDr [21]): 3100 nM
- Activity (HeLa [22]): 8.7%
- GI50 at 48 h [23]: 1900 nM
- Activity (HeLa [26]): 9%
- Activity (HBL-100 [28]): 12%
- Activity (T47D [29]): Dose-dependent effect
- Activity (SW1573 [31]): Dose-dependent effect
- GI50 at 48 h [32]: 1300 nM
- Activity (HeLa [33]): Dose-dependent effect
- GI50 (HBL-100 [2]): 250 nM
- GI50 at 48 h [34]: 34000 nM
- Activity (WiDr [35]): Dose-dependent effect
- Activity (WiDr [36]): 12%

- GI50 (SW1573 [1]): 2600 nM
SMILES: COC(=O)C#CC(CCc1ccccc1)O/C=C/C(=O)OC (stereo unspecified)
- GI50 (HBL-100 [2]): 2600 nM
